Source: PubChem BioAssay (The Scripps Research Institute Molecular Screening Center)
This is a sample that favours compounds with a hit; in the whole collection about 2.1% have one here.
CHRM1 antagonist – human M1 muscarinic receptor antagonists, primary screen, CHO-K1 cells, Fluo-8 calcium fluorescence, 1536-well; Muscarinic acetylcholine receptor M1 (Homo sapiens), P11229; 360,000 compounds, 1.3% hits; CHO-K1 hM1, ACh EC80 antagonist; inhibition, % at 3 µM;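 active = percent inhibition above its own plate's cutoff, namely the mean of that plate's compound wells plus 3 SD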;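 also: peak over basal fluorescence ratio during 140 s after agonist addition; 0% = ACh EC80 plus DMSO and 100% = DMSO alone without agonist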
Target sequence (P11229 whole entry, looked up): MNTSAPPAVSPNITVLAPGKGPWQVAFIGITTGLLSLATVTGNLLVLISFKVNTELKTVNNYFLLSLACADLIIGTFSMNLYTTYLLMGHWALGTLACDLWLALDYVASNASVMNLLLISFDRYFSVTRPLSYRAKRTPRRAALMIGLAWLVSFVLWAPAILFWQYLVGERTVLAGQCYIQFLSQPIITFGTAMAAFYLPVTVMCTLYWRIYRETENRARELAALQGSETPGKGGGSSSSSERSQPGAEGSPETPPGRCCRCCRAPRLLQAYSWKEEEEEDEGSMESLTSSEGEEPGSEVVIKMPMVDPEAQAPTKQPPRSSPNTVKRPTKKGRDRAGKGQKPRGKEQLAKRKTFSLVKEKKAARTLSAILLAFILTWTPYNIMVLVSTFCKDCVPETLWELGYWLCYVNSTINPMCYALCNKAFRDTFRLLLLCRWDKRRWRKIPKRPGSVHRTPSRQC
CHRM1 PAM – human M1 muscarinic receptor positive allosteric modulators, primary screen, CHO-K1 cells, Fluo-8 calcium fluorescence, 1536-well; activation, % at 3 µM; Muscarinic acetylcholine receptor M1 (Homo sapiens), P11229; CHO-K1 hM1, ACh EC20; 0% = ACh EC20, 100% = maximal ACh; 360,000 compounds, 0.088% hits; in the data active = activation above about 19%, passing the limit was not always enough
CHRM5 agonist – human M5 muscarinic receptor agonists, primary screen, CHO-K1 cells, Fluo-8 calcium fluorescence; 360,000 compounds, 0.19% hits; activation, % at 3 µM; Muscarinic acetylcholine receptor M5 (Homo sapiens), P08912; CHO-K1 hM5 cells; 0% DMSO wells, 100% maximal acetylcholine response; AID 624037, 2012;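 active = activation above the run's mean over test compounds plus 3 SD, cut at about 23% in these data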;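 also: signal is peak over basal fluorescence ratio across the kinetic read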
CHRM5 antagonist – human M5 muscarinic receptor antagonists, primary screen, CHO cells, Fluo-8 calcium fluorescence; CHO-hM5 cells, ACh EC80; inhibition, % at 3 µM; 360,000 compounds, 0.59% hits; AID 624040, 2012;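 active = inhibition above a per-plate cutoff, the mean of that plate's test compounds plus 3 SD, cut at about 27% in these data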;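 also: 0% = acetylcholine EC80 with DMSO and 100% = DMSO without agonist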
CHRM1 agonist – human M1 muscarinic receptor agonists, primary screen, Fluo-8 calcium fluorescence, CHO-K1 cells, HTS | activation, % at 3 µM | CHO-K1 hM1, agonist mode; 0% DMSO, 100% acetylcholine EC100 | 360,000 compounds, 0.33% hits;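 active = activation above the run's mean compound activation plus 3 SD, cut at about 16% in these data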;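 also: peak over basal fluorescence ratio within a 140 s kinetic read after compound addition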
CHRM5 PAM – human M5 muscarinic receptor positive allosteric modulators, primary screen, CHO-K1 cells, Fluo-8 calcium fluorescence; Muscarinic acetylcholine receptor M5 (Homo sapiens), P08912; CHO-K1 hM5, ACh EC20 PAM; 0% = ACh EC20, 100% = ACh EC100; activation, % at 3 µM; 360,000 compounds, 0.3% hits;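 active = activation above the run cutoff, the mean activation of all test compounds plus 3 SD, cut at about 18% in these data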
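Probe or stimulus: acetylcholine, EC20 level; Assay system: human M5 receptor in CHO-K1 cells; Schedule: compound preincubation 140 s before EC20 acetylcholine addition; Technique: intracellular calcium via Fluo-8 fluorescence; Dosing: single-point, 3 µM nominal; Read-out basis: percent activation from peak-over-basal fluorescence ratio, scaled EC20-to-EC100 acetylcholine; Repeats: one well per compound, no replicates.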
* marks the source's active call; other numbers are inactive results; . = no result given.

SMILES	CHRM1 antagonist	CHRM1 PAM	CHRM5 agonist	CHRM5 antagonist	CHRM1 agonist	CHRM5 PAM
Cc1ccc(S(=O)(=O)c2cccc(S(=O)(=O)N3CCOCC3)c2)cc1S(=O)(=O)N1CCOCC1	6	3	-10	-1	-3	8
CN1CCC(=C2c3ccccc3Sc3ccccc32)CC1	100*	-26	0	99*	-6	-19
COc1ccc(C(C(=O)NCc2ccccc2)N(Cc2ccco2)C(=O)c2snc(C(N)=O)c2N)cc1OC (configuration not stated)	16	-9	4	20	0	-12
c1ccc2c(c1)OC(CCCN1CCCCC1)c1ccccc1S2 (configuration not stated)	46*	-24	-10	22	-5	-28
CCN(CC)CCC=C(c1cccs1)c1cccs1	96*	-28	-10	28*	-6	-36
CC(C)[C@@H]1O[C@H](CCc2ccccc2)CC2=C1C(=O)OC(C)(C)O2	.	.	3	4	.	6
CCSc1nnc(NC(=O)c2ccccc2)s1	4	-3	2	-3	-4	4
CCN(C(=O)C1CCN(c2nc(-c3ccc(OC)cc3)no2)CC1)c1ccc(OC)cc1	42*	-21	6	28*	4	-20
O=c1[nH]c2ccc(Cl)cc2c(=O)n1Cc1ccco1	2	-3	-3	-9	-3	0
Cc1cccc[n+]1CC(=O)N1c2ccccc2Sc2ccccc21	99*	-34	-11	99*	-13	-20
CCC(C)C(=O)Nc1nc(-c2ccc3c(c2)NC(=O)CO3)cs1 (configuration not stated)	20	-8	1	14	1	-17
CCCCn1c(N)c(N(CCOC)C(=O)c2oc3ccc(Br)cc3c2C)c(=O)[nH]c1=O	2	13	-1	5	2	0
O=S(=O)(c1ccc(Br)s1)N1CCN(Cc2ccc3c(c2)OCO3)CC1	3	-6	-6	9	-4	-21
O=C(Nc1ccc2c(c1)OCCO2)C(c1ccnc2ccccc12)N1CCN(c2ccc(C(F)(F)F)cn2)CC1 (configuration not stated)	-28	5	14	8	0	15
Cn1ccnc1C1CCCCN1Cc1nc(Cc2ccccc2F)no1 (configuration not stated)	99*	-26	-14	22	-7	-34
CC1CC(C)CN(CCCCOc2ccc([N+](=O)[O-])cc2)C1 (configuration not stated)	24*	-24	-9	3	-8	-1
Cc1ccc(S(=O)(=O)CCC(=O)OCC(=O)NCC(=O)Nc2cccc(C)c2C)cc1	-15	12	-6	-7	1	1
CCOC(=O)c1ccc(CNCc2ccc(Br)cc2)cc1	65*	-17	-7	5	3	-16
CCOC(=O)C1CCCN(C/C(O)=C(\C#N)c2nc(-c3ccc(Cl)cc3)cs2)C1 (configuration not stated)	8	-10	5	7	25*	-5
CN(Cc1cccnc1)C(=O)c1cc(COc2ccc3c(c2)CCCC3)on1	64*	-21	-1	33*	0	-18
Cc1ccc(C(=O)Nc2ncccc2O)cc1S(=O)(=O)N1CCCCC1	-12	13	-2	10	6	-5
Cc1cccc(N2CCN(C(=O)c3ccc(NS(=O)(=O)c4c(C)noc4C)cc3)CC2)c1C	-2	1	-6	7	-3	-10
Cc1cc(C)n2nc(S(=O)(=O)NC(C)(C)C)nc2n1	0	3	1	0	-3	19*
COc1cc(C(C)=O)ccc1OCC(=O)Nc1ccc(C)c(S(=O)(=O)N2CCCCCC2)c1	37*	-23	5	32*	0	-39
C[C@@H]1CCCCCCCCC(=O)OCCN[C@H](C)CCCCCCCCC(=O)OCCN[C@H](C)CCCCCCCCC(=O)OCCN1	47*	-38	-10	5	-14	-4
SMILES	CHRM1 antagonist	CHRM1 PAM	CHRM5 agonist	CHRM5 antagonist	CHRM1 agonist	CHRM5 PAM
O=C1CC(c2ccco2)CC(O)=C1C=NCCN1CCNCC1 (configuration not stated)	39*	-13	-5	-3	2	4
CC(C)c1ccc(NC(=O)[C@@H](C)NC(=O)[C@@H]2Cc3ccccc3CN2)cc1	37*	-23	-6	-3	-5	1
S=c1[nH]nc(-c2ccco2)n1/N=C/c1cccc(Cl)c1	2	-2	-1	-3	-2	6
CC1CCCC(C)N1C(=O)c1ccccc1Nc1ccc(SC(F)F)cc1 (configuration not stated)	5	1	-6	-6	-1	22*
CN(C)CCCNc1oc(/C=C/c2ccccc2)nc1C#N	-10	7	3	24	-2	32*
CC1CCN(c2ccc3c(c2)S(=O)(=O)c2cccc(C(=O)NCc4ccc(F)cc4)c2C3=O)CC1	-4	6	0	14	-2	4
Cn1c(SCC(=O)N2CCOCC2)nnc1-c1ccccc1	-6	0	-1	3	-2	4
Cn1c(=O)c2c(nc(N/N=C/c3ccncc3)n2Cc2ccccc2)n(C)c1=O	-26	20	5	-10	-3	21*
Cc1ccc2c(c1)NC(=O)C(CC(=O)NC1CCCCC1C)O2 (configuration not stated)	-2	1	2	-3	-3	-3
Cc1ccc(OC(=O)c2ccc(Br)o2)cc1	4	-1	9	10	30*	6
CCOc1ccccc1C(=O)NC1CC2CCCC(C1)N2Cc1ccc(C)cc1 (configuration not stated)	43*	-24	-17	0	-9	-2
CN(C)NC(=S)Nc1cccc(C(F)(F)F)c1	-15	7	-1	2	-1	5
Cc1cc(Cl)c(OCCOCCN2CCCCC2)c(Br)c1	5	-13	-8	6	-11	-5
Cc1[nH]c(=S)[nH]c(=O)c1Cc1c(O)ccc2ccccc12	-11	27*	5	-3	35*	2
c1ccc(OCCCN2CCCC2)cc1	-2	-1	-12	-6	-7	5
CCc1c(N)nc(N)nc1Nc1ccc(C)c(C)c1	-21	13	2	4	-1	-12
COC(=O)C1(CCSC)NC(c2ccco2)C2C(=O)N(C)C(=O)C21 (configuration not stated)	-9	8	-7	4	-2	-5
